Results gathered from unrelated publications.
Protocols differ between the studies behind these lines.

Structure (SMILES)	system	setting	Cmax
COc1ccc2nccc(N3CCc4c(cc(Cn5ccnc5)cc4-c4cn(C)nc4C(F)(F)F)C3=O)c2c1	male CD-1 mouse, plasma	oral, 50 mg/kg	8940 ng/mL
Cc1c2c(n(-c3ccc(Cl)cc3Cl)c1-c1ccc(OS(=O)(=O)CCC(F)(F)F)cc1)CCN(N1CCCCC1)C2=O	mouse, plasma	oral, 6 µmol/kg, single dose	0.48 µM
CNCCN(C)c1cc(C#N)cc(CCc2cc(C)cc(N)n2)c1	male BALB/c mouse, brain	oral, 10 mg/kg	39.3 ng/g
CNC(=O)c1ccccc1Nc1cc(Nc2ccc(N3CCOCC3)cc2OC)ncc1C(F)(F)F	BALB/c mouse, plasma	oral, 150 mg/kg	~14 µM
Cc1cc(Nc2ccc(S(F)(F)(F)(F)F)cc2)n2ccnc2n1	male Swiss mouse, plasma	oral, 100 mg/kg, single dose	29 µM
CC(C)N1Cc2cc(C(F)(F)F)ncc2C2=CN=C(NCc3c(F)ccc4c3CCO4)N3C=NC(C1=O)C23 (centres unmarked)	male CD-1 mouse, plasma	oral, 10 mg/kg	5070 ng/mL
CCc1cc(OC)c2nccc(N3CCc4c(cc(Cn5ccnc5)cc4-c4cn(C)nc4C(F)(F)F)C3=O)c2c1	male CD-1 mouse, plasma	oral, 150 mg/kg	35200 ng/mL
Cc1ccc(NC(=O)c2ccc(CN3CCN(C)CC3)cc2)cc1Nc1nccc(-c2cncc(-c3oncc3C)c2)n1	male C57BL/6 mouse, brain	oral, 100 mg/kg/day	98.1 ng/mL
CC(C)Oc1c(NC(=O)c2ccc(NC(=O)[C@H](CC(N)=O)NC(=O)c3ccc(NC(=O)c4ccc(C#N)cc4)cc3)cc2)ccc(C(=O)Nc2ccc(C(=O)O)cc2)c1O	male CD-1 mouse, plasma	subcutaneous, 5 mg/kg, single dose	129 ng/mL
CN1CCC[C@H](CN2c3ccccc3Sc3ccccc32)C1.Cl	mouse, plasma	intraperitoneal, 32 mg/kg, single dose	1560 ng/mL
COc1cc2c(Nc3ccc(Cl)c(Cl)c3F)ncnc2cc1OC[C@@H]1C[C@@H]2CN(C)C[C@@H]2C1	FVB mouse, brain	oral, 70 mg/kg, single dose	7570 ng/g
Nc1ncc(-c2ccncc2)nc1Nc1ccc2[nH]ccc2c1	male C57BL/6 mouse, plasma	oral, 30 mg/kg	7 µM
CC[C@H](C)[C@@H]1NC(=O)[C@@](C)(NC(=O)[C@H](CCCNC(=N)N)NC(=O)[C@H](CC(C)C)NC(=O)[C@@H](NC(=O)[C@H](CCC(N)=O)NC(=O)[C@H](CC(C)C)NC(C)=O)[C@@H](C)O)CCCC=CCCC[C@@](C)(C(=O)N[C@@H](CC(C)C)C(=O)N[C@@H](Cc2ccc3ccccc3c2)C(N)=O)NC(=O)[C@H](CCCNC(=N)N)NC(=O)[C@H](CCC(N)=O)NC1=O	male BALB/c mouse, plasma	intravenous, 10 mg/kg	86 µM
CC(C)(O)c1cn(-c2ccc(-c3cc(F)c(CO)c(S(C)(=O)=O)c3)cc2)c(C(C)(C)c2cccc(F)c2Cl)n1	male C57BL/6 mouse, serum	oral, 10 mg/kg	1.9 µM
Cc1ccc2cncc(N3CCc4c(cc(Cn5ccnc5)cc4-c4cn(C)nc4C(F)(F)F)C3=O)c2c1	male CD-1 mouse, plasma	oral, 10 mg/kg	2680 ng/mL
OC[C@H]1O[C@@H](c2ccc(Cl)c(Cc3ccc(O[C@H]4CCOC4)cc3)c2)[C@H](O)[C@@H](O)[C@@H]1O	CD-1 mouse, plasma	intravenous, 5 mg/kg	4920 ng/mL
CS(=O)(=O)CCNCc1ccc(-c2ccc3ncnc(Nc4ccc(OCc5cccc(F)c5)c(Cl)c4)c3c2)o1	nude mouse, plasma	oral, 100 mg/kg, single dose	15200 ng/mL
CNC(=O)c1cc(Oc2ccc(NC(=O)Nc3ccc(Cl)c(C(F)(F)F)c3)c(F)c2)ccn1	male mouse, plasma	oral, 10 mg/kg, single dose	3300 ng/mL
CNC(=O)[C@H](Cc1c[nH]cn1)NC(=O)CN(CCCc1ccccc1)CC(=O)O	male C57BL/6 mouse, plasma	intraperitoneal, 30 mg/kg	11000 ng/mL
CC(C)(O)c1cn(-c2ccc(-c3ccc(CO)c(S(C)(=O)=O)c3)cc2)c(Cc2ccccc2Cl)n1	male C57BL/6 mouse, serum	oral, 10 mg/kg	3.2 µM
COc1cc(OC)c2nccc(N3CCc4c(cc(Cn5ccnc5)cc4-c4cn(C)nc4C(F)(F)F)C3=O)c2c1	male CD-1 mouse, plasma	oral, 50 mg/kg	19700 ng/mL
Cc1ncsc1-c1ccc(CNC(=O)[C@@H]2C[C@@H](O)CN2C(=O)[C@@H](NC(=O)CCCCCCCCCC(=O)N2CCN(CC[C@H](NC(=O)C3(N)CCN(c4ncnc5[nH]ccc45)CC3)c3ccc(Cl)cc3)CC2)C(C)(C)C)cc1	mouse, plasma	intraperitoneal, 75 mg/kg, single dose	10 µM
C[C@H](NC(=O)C(C)(C)Oc1ccc(C(F)(F)F)cn1)[C@@H](Cc1ccc(Cl)cc1)c1cccc(C#N)c1	mouse, plasma	oral, 6 µmol/kg, single dose	0.7 µM
O=S(=O)(c1ccc(-c2ccc3nccc(Nc4ccncn4)c3c2)cc1)N1CCOCC1	female BALB/c mouse, plasma	intraperitoneal, 10 mg/kg	4460 ng/mL

Structure (SMILES)	system	setting	Cmax
CN1C(=O)c2ccccc2[S@+]([O-])c2ccc(C(=O)NCCc3cccs3)cc21	male C57BL/6 mouse, brain	intraperitoneal, 30 mg/kg, single dose	1720 ng/g
CCOc1ccc(Cc2cc([C@@H]3O[C@H](CO)[C@@H](O)[C@H](O)[C@H]3O)ccc2Cl)cc1	male C57BL/6 mouse, plasma	oral, 1 mg/kg	207 ng/mL
COc1nc(-c2cc(C)c(N[C@@H](C)c3cc(F)cc(F)c3)nn2)ccc1-n1cnc(C)c1	male CD-1 mouse, plasma	intravenous, 1 mg/kg, single dose	699 ng/mL
CC(=O)O[C@H]1C(=O)[C@@]2(C)[C@H]([C@H](OC(=O)c3ccccc3)[C@]3(O)C[C@H](OC(=O)[C@H](O)[C@@H](NC(=O)c4ccccc4)c4ccccc4)C(C)=C1C3(C)C)[C@]1(OC(C)=O)CO[C@@H]1C[C@@H]2O	SCID mouse, plasma	intraperitoneal, 10 mg/kg, single dose	2100 ng/mL
COc1ccc([C@@]23Oc4cc(OC)cc(OC)c4[C@]2(O)[C@H](O)[C@H](C(=O)N(C)C)[C@H]3c2ccccc2)cc1	mouse, plasma	intraperitoneal, 5 mg/kg	~4 µM
Cc1noc([C@H](Cc2c[nH]cn2)NC(=O)CN(CCCc2ccccc2)CC(=O)O)n1	male C57BL/6 mouse, plasma	intraperitoneal, 30 mg/kg	5800 ng/mL
COc1nc(-c2cc(C)c(N[C@@H](C)c3c(F)cc(F)cc3F)nn2)ccc1-n1cnc(C)c1	male CD-1 mouse, plasma	oral, 5 mg/kg, single dose	1010 ng/mL
Cc1nc2ccc(F)cc2n1-c1nc(N)c(F)c(Nc2ccc(C(F)(F)F)cc2)n1	nude mouse, plasma	oral, 10 mg/kg	1160 ng/mL
CCc1cc(C(=O)NC)c2nccc(N3CCc4c(cc(Cn5ccnc5)cc4-c4cn(C)nc4C(F)(F)F)C3=O)c2c1	male CD-1 mouse, plasma	oral, 50 mg/kg	25100 ng/mL
Nc1nc(-c2ccccc2)nc2[nH]nc(Nc3ccc(C(F)(F)F)cc3)c12	mouse, plasma	oral, 100 mg/kg	1250 ng/mL
COc1ccc(C(O)COc2ccc(-c3csc(-c4ccc(OCC(O)c5ccc(OC)c(OC)c5)cc4)n3)cc2)cc1OC (centres unmarked)	C57BL/6 mouse, plasma	oral, 10 mg/kg	1760 ng/mL
C=CC(=O)N1CC2CC(n3nc(-c4ccc(C(=O)Nc5ccccn5)cc4)c4c(N)ncnc43)CC2C1 (centres unmarked)	SCID mouse, plasma	oral, 3 mg/kg	703 ng/mL
NS(=O)(=O)c1ccc(-c2cc(Nc3ccc(OC(F)(F)F)cc3)ncn2)cc1	male BALB/c mouse, plasma	oral, 20 mg/kg	2000 ng/mL
Cc1c(C(=O)NN2CCCCC2)nn(-c2ccc(Cl)cc2Cl)c1-c1ccc(Cl)cc1	mouse, plasma	oral, 20 µmol/kg, single dose	1.05 µM
CSc1cc(Oc2ccnc3[nH]c(=O)cnc23)ccc1NC(=O)Nc1cc(C(C)(C)C)nn1-c1ccccc1	BALB/c mouse, plasma	oral, 10 mg/kg	54.2 µM
NC(=O)c1cc(Oc2ccc(NC(=O)Nc3ccc(Cl)c(C(F)(F)F)c3)c(F)c2)cc[n+]1[O-]	mouse, plasma	oral, 10 mg/kg, single dose	22.9 ng/mL
Cc1nc(-c2cnc(NC(C)C)n(C)c2=O)ccc1Oc1ccnc(-c2cnn(C)c2)c1	female mouse, plasma	oral, 30 mg/kg, single dose	9350 ng/mL
CC(C)(C)c1ccc(O)c(CN(Cc2cc(C(C)(C)C)ccc2O)C2CCC(NC(N)=O)CC2)c1 (centres unmarked)	male C57BL/6 mouse, plasma	intraperitoneal, 10 mg/kg, single dose	2240 ng/mL
FC(F)(F)Oc1ccc(Nc2cc(-c3cn[nH]c3)ncn2)cc1	male BALB/c mouse, plasma	oral, 20 mg/kg	3400 ng/mL
CCc1ccc(Cc2cc([C@@H]3O[C@H](CO)[C@@H](O)[C@H](O)[C@H]3O)cc3c2CCC3)cc1	male C57BL/6 mouse, plasma	oral, 3 mg/kg	1830 ng/mL
COc1nc(-c2cc(C)c(N[C@@H](C)c3ccc(F)cc3)nn2)ccc1-n1cnc(C)c1	male CD-1 mouse, plasma	intravenous, 1 mg/kg, single dose	768 ng/mL
NC(=O)c1cccc(-c2c[nH]c3ncnc(N4CCOCC4)c23)c1	female C57BL/6 mouse, plasma	intraperitoneal, 10 mg/kg	11 µM
Cn1cnc2c(F)c(Nc3ccc(Br)cc3Cl)c(C(=O)NOCCO)cc21	nude mouse, liver	oral, 5 mg/kg, single dose, tumour-bearing	1340 ng/g
